Hits are enriched below; roughly 3.8% of the tested compounds scored in any of these assays.
HSF1 inh: HSF1 inhibition; actives 0.77% (n = 300,000); AID 2098; NIH3T3-HGL HSE-luciferase, MG132-induced, luminescence 8 h; stronger effect = lower value; activity change, negative = inhibition, % at 7.5 µM (by protocol);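 active means more than half of replicate wells show activity change below -50%, luminescence cut by over half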;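 further: luciferase reports HSF-1 transcriptional activity via heat shock element; 0% = median of DMSO wells and -100% = zero luminescence signal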
HSP90 inh: HSP90 refolding inhibition in rabbit reticulocyte lysate | luciferase refolding luminescence, 3 h | inhibition, % at 5.6 µM | actives 0.91% (n = 290,000) | AID 1789;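 active means inhibition above the screen-wide mean plus 3 SD, computed separately per campaign, cut at about 16% in these data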;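 further: 0% = DMSO wells and 100% = 60 µM geldanamycin wells; inhibitors lower the luminescence because luciferase stays unfolded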
Lipid droplet: hepatic lipid droplet formation modulation. inhibition, % at 6.5 µM. AML12 mouse hepatocytes, oleate lipid droplets, BODIPY imaging. actives 0.4% (n = 240,000);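 active means lipid droplet intensity inhibited by at least 50%, with more than 500 cells counted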
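Material: mouse AML12 hepatocyte cell line, fixed after treatment; Timing: compound with oleate, overnight; Technique: high-content imaging of BODIPY-stained droplets and DAPI nuclei; Probe or stimulus: oleate, 100 µM final; Dosing: compound at 6.5 µM only.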
NS3 helicase inh: HCV NS3 helicase inhibition. NS3 helicase DNA unwinding, Cy5 molecular beacon fluorescence. inhibition, % at 10.9 µM. actives 0.56% (n = 290,000);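 active means inhibition above the mean of all tested compounds plus 3 SD, set per campaign, cut at about 35% in these data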;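 further: 0% = DMSO wells and 100% = thioflavine S control wells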
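System: Hepatitis C virus NS3 helicase domain fragment enzyme | Reagent: Annealed dual-labelled DNA beacon duplex, ATP-started | Compound dosing: 10.9 µM single point, 0.8% DMSO | Incubation: 1 h reaction at 25 °C, ATP-initiated | Technique: Cy5 fluorescence | Evaluation: Percent inhibition from t60/t0 fluorescence ratio | Benchmarks: Low DMSO, high thioflavine S at 110 µM | Replication: Singlicate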
HSF1 activator: increases HSF-1 driven luciferase reporter signal | NIH3T3-HGL HSF-1 luciferase reporter, MG132, 8 h; 100% = twice DMSO control signal | activation, % at 9 µM | actives 1.7% (n = 300,000) | AID 504408;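 active means mean replicate activation of at least 50% with a set share of replicates each reaching 50%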;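 further: 0% = median of the neutral control wells and 100% = twice that signal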
* hit, by the source's call; ? = inconclusive; · = not tested or not shown.

SMILES | HSF1 inh | HSP90 inh | Lipid droplet | NS3 helicase inh | HSF1 activator
Cc1ccccc1CSc1nnc(-c2cccs2)n1Cc1ccco1 | 4 | 0 | · | -16 | 11
CCCCN(CC)C(=S)Nc1ccc2nc(N3CCN(C)CC3)cc(C)c2c1 | -56* | 28* | 16 | -31 | -55
COc1ccc(C(=O)Nc2nc3cc4c(cc3s2)OCCO4)c(OC)c1 | -61* | 0 | 2 | 17 | -67
Cc1c(C(=O)Nc2nc3ccccc3[nH]2)oc2ccccc12 | 31 | 5 | -2 | 0 | 68*
Cc1ccc2nc(Cl)c(/C=C/C(=O)c3ccco3)cc2c1 | 30 | 0 | 5 | 11 | 47
COc1ccc(OC)c(N(CC(=O)N2CCC(C)CC2)S(=O)(=O)c2ccccc2)c1 | 19 | 2 | · | -13 | 60*
CSc1ncccc1C(=O)NNc1cc(Cl)ccc1Cl | -16 | -1 | · | 5 | -33
CC(=O)Nc1ccc(OCc2nnc(-c3ccc(Cl)cc3)o2)cc1 | 44 | -1 | -2 | 7 | 65*
Cc1cc(C)c(S(=O)(=O)c2ccccc2C(=O)O)c(C)c1 | 6 | -2 | 9 | 6 | 54*
COC(=O)C1=C(C)NC(C)=C(C(=O)OC)C1c1ccc(-c2cc(Cl)ccc2Cl)o1 | 13 | 1 | -8 | 15 | 15
COc1ccccc1-c1c(C#N)c(N)nc2c1CCc1ccccc1-2 | 41 | 4 | 14 | 4 | 60*
COc1ccc(CNC(=O)c2ccc(N(C)S(=O)(=O)c3ccc(C)cc3)cc2)cc1 | -1 | 1 | 39 | -5 | 13
O=C(NCC1CCOCC1)c1ccc2nc(Cc3cccc(Cl)c3)oc2c1 | 12 | -3 | 18 | -9 | 54*
O=C(Nc1ccccc1)N1CCN(Cc2ccc3c(c2)OCO3)CC1 | 0 | 4 | · | -2 | 6
CCC1C(=NO)C(CC)C(c2ccccc2)NC1c1ccccc1 (stereo not drawn) | 12 | -3 | -13 | 4 | 59*
C[n+]1nc(Nc2cccc(F)c2)sc1-c1ccc(C(=O)O)cc1 | · | · | 3 | · | ·
CCOc1ccc(-n2c(N)c(C(=O)NCc3cccnc3)sc2=S)cc1 | 11 | 9 | · | 0 | 13
CCOC(=O)N1CCN(c2cc(NCCC(=O)O)c3c4c(onc24)-c2ccccc2C3=O)CC1 | · | -1 | 0 | 36* | ·
CCOc1ccc(C(=O)Nc2cc(NC(=O)c3ccc(OCC)c(Cl)c3)cc(C(=O)O)c2)cc1Cl | 2 | -2 | 1 | 17 | 11
Cc1ccc(Cl)cc1NC1=C/C(=N\S(=O)(=O)c2cccs2)c2ccccc2C1=O | -94* | 8 | -7 | 2 | -95
O=C1CC(Cc2ccccc2)C(=O)N1Cc1ccco1 (stereo not drawn) | 9 | 5 | · | 20 | 8
CCOC(=O)[C@@H]1[C@H]2COc3cc(OC)ccc3[C@@H]2N2C(=O)N(c3cccc(Cl)c3)C(=O)[C@]12C | 9 | -2 | -2 | -26 | 38
O=C(NC(Cc1ccccc1)C(=O)NCCc1ccccn1)c1ccccc1 (stereo not drawn) | -14 | 3 | 2 | 10 | -27
Cc1cccc2cc3c(N)c(C(=O)N4CCOCC4)sc3nc12 | 36 | 1 | · | -1 | 81*
COc1ccc(S(=O)(=O)Nc2ccncc2)c(C)c1C | 29 | -2 | -7 | 8 | 60*
SMILES | HSF1 inh | HSP90 inh | Lipid droplet | NS3 helicase inh | HSF1 activator
Cn1c(CO)cnc1S(=O)(=O)Cc1c(Cl)cccc1Cl | -5 | 1 | -24 | 6 | 0
COc1ccc(-c2cc3ccc(OCC(C)=O)cc3oc2=O)cc1 | 28 | 9 | -27 | 4 | 62*
COC(=O)C1=C(C)NC(C)=C(C(=O)OC)C1c1ccc(-c2cccc(Cl)c2Cl)o1 | 22 | 4 | 9 | 32 | 53*
COc1ccc(CN(CC2CCC(C(=O)O)CC2)C(=S)Nc2cc(Cl)ccc2OC)cc1 (stereo not drawn) | 266 | 2 | -1 | 20 | 337*
O=C(/C=C/c1ccc2c(c1)OCO2)Nc1nncs1 | 22 | 2 | -4 | 11 | 53*
O=C1COc2ccc(C(=O)CSc3ccccc3C(=O)O)cc2N1 | 2 | 0 | 16 | 13 | 8
CCOC(=O)N1N=C(c2ccccc2)CC1(O)C(C)(F)F (stereo not drawn) | -3 | 3 | -5 | 5 | -4
CN(C)c1ccc(/C=C/c2ccc3ccccc3n2)cc1 | -85* | 84* | 19 | -11 | -87
COCc1cc(=O)oc2cc(NC(=O)c3ccc(C(C)(C)C)cc3)ccc12 | 10 | 4 | 6 | 4 | 57*
CCc1c(C)nc(SCC(=O)Nc2cccc(Br)c2)[nH]c1=O | 21 | 2 | 1 | -7 | 57*
COc1ccccc1NC(=O)CCN1C(=O)c2ccccc2C1=O | 11 | -5 | · | 6 | 24
Cc1nnc(NCc2cccc(Cl)c2)c2ccccc12 | 2 | 6 | -6 | -33 | 7
NC(=O)c1ccccc1OCC(=O)Nc1ccc(Cl)c(Cl)c1 | 50 | 4 | -9 | 3 | 91*
CCOC(=O)N1CCN(C(=O)CSc2ccc3nnc(CCNC(=O)c4ccc(OC)cc4)n3n2)CC1 | -1 | 1 | 5 | 21 | -10
CN(C)c1ccc(C2NC(=O)c3ccccc3N2)cc1 (stereo not drawn) | 54 | 15 | -40 | 9 | 78*
O=C(NCCC1=CCCCC1)C1CCN(C(=O)Cc2ccccc2)CC1 | 6 | 6 | -15 | 2 | 6
CNC(=O)CSc1cn(CC(=O)N(C(C)C)C(C)C)c2ccccc12 | -5 | -1 | 3 | -2 | -18
c1csc(-c2nnc(-c3ccc(N4CCOCC4)cc3)o2)c1 | 19 | 5 | · | -4 | 14
O=C(COc1ccc(Br)cc1Cl)NC(=O)NCc1ccccc1 | 27 | -1 | -11 | 0 | 67*
O=C(Nc1ccc2c(c1)CCC2)c1ccccc1Br | 22 | 6 | -20 | -18 | 54*
CC(C)Oc1ccc(C(=O)O)cc1 | -89* | 3 | 9 | -5 | -91
Cc1cc(N=Nc2ccc(Cl)cc2)cc(CN2CCCC2)c1O | -60* | 2 | 4 | -50 | -69
Cc1ccc(C(=O)/C=C\C(=O)c2ccc(C)cc2)cc1 | 231 | 4 | 4 | -8 | 294*
COc1ccc(CNC(=O)C(=O)NCC2OCCN2S(=O)(=O)c2ccccc2)cc1 (stereo not drawn) | -12 | 0 | 21 | 2 | -26
CCOC(=O)c1c(NC(=O)COc2ccccc2C#N)sc2c1CC(C)(C)NC2(C)C | -53* | -1 | 21 | -75 | -50
N/C(=N\OC(=O)CSc1ccccc1)c1ccccn1 | 37 | -1 | 17 | 1 | ?
CC(C)CC(=O)Nc1ccc2c(c1)oc1ccccc12 | 32 | -1 | · | -7 | 62*

From PubChem
